# According to ChEMBL document CHEMBL3784930, “Design, synthesis and biological evaluation of N,N-3-phenyl-3-benzylaminopropanamide derivatives as novel cholesteryl ester transfer protein inhibitor” (Bioorg Med Chem, 2016):
# Species: Homo sapiens
# Assay: Reduction in LDL-cholestrol levels in mild dyslipidemia patient at 5 to 10 mg
# Format: functional
# Parameters: scale not given: the % may be the effect or the level left
# Details: not given
row,SMILES,Activity [%]
1,CCOC(=O)N1c2ccc(C(F)(F)F)cc2[C@@H](N(Cc2cc(C(F)(F)F)cc(C(F)(F)F)c2)c2ncc(OCCCC(=O)O)cn2)C[C@H]1CC [OBICETRAPIB],45.3

# System: Homo sapiens
# Assay: In vivo inhibition of CETP in human whole plasma at 120 mg for 14 days
# Format: functional, organism-based
# Details: 336 h
row,IC50 [µM],SMILES
1,0.05,CCOC(=O)N1c2ccc(C(F)(F)F)cc2[C@@H](N(Cc2cc(C(F)(F)F)cc(C(F)(F)F)c2)C(=O)OC)C[C@H]1CC [TORCETRAPIB]

# Biological target: Cholesteryl ester transfer protein (Homo sapiens) (UniProt P11597)
# Assay: Inhibition of recombinant CETP by BODIPY-CE fluorescence assay
# Details: not given
row,IC50 [µM],SMILES
1,8.06,COc1ccc(C(CC(=O)c2ccccc2)Nc2ccc(Cl)cc2)cc1OC (configuration not stated)

# System: Syrian golden hamster
# Assay: Antidyslipidemic activity in high cholesterol/lipid diet fed golden syrian hamster assessed as increase in HDL-cholesterol levels at 30 mg/kg/day, po administered for 2 weeks relative to control
# Format: functional, Mesocricetus auratus
# Details: not given
# Outline: (§1)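 Male Golden Syrian hamsters (8 weeks old, 120-130 g) were randomized by weight into control and treated groups (n = 6). Dyslipidemia was induced with a high cholesterol and lipid diet for 5 weeks. Dosing was oral at 30 mg/kg/day for two weeks in ethanol/cremophor/saline 5:5:90. Blood was drawn from the orbit, and serum lipid levels were compared with controls.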
row,SMILES,Activity [%]
1,CCOC(=O)c1ccc(N2CCN(C(=O)CCN(Cc3ccc(F)cc3)c3cccc(Oc4ccccc4)c3)CC2)cc1,21.7

# System: Syrian golden hamster
# Assay: Antidyslipidemic activity in high cholesterol/lipid diet fed golden syrian hamster assessed as reduction in LDL-cholesterol levels at 30 mg/kg/day, po administered for 2 weeks relative to control
# Format: functional, Mesocricetus auratus
# Parameters: scale not given: the % may be the effect or the level left
# Details: not given
# Outline: as §1
row,SMILES,Activity [%]
1,CCOC(=O)c1ccc(N2CCN(C(=O)CCN(Cc3ccc(F)cc3)c3cccc(Oc4ccccc4)c3)CC2)cc1,24.6

# Species: Homo sapiens
# Assay: Increase in HDL-cholestrol levels in mild dyslipidemia patient at 10 mg
# Format: functional
# Details: not given
row,SMILES,Activity [%]
1,CCOC(=O)N1c2ccc(C(F)(F)F)cc2[C@@H](N(Cc2cc(C(F)(F)F)cc(C(F)(F)F)c2)c2ncc(OCCCC(=O)O)cn2)C[C@H]1CC [OBICETRAPIB],179.1

# Biological target: T1, Cholesteryl ester transfer protein (Homo sapiens, UniProt P11597)
# T1 sequence (P11597 whole entry): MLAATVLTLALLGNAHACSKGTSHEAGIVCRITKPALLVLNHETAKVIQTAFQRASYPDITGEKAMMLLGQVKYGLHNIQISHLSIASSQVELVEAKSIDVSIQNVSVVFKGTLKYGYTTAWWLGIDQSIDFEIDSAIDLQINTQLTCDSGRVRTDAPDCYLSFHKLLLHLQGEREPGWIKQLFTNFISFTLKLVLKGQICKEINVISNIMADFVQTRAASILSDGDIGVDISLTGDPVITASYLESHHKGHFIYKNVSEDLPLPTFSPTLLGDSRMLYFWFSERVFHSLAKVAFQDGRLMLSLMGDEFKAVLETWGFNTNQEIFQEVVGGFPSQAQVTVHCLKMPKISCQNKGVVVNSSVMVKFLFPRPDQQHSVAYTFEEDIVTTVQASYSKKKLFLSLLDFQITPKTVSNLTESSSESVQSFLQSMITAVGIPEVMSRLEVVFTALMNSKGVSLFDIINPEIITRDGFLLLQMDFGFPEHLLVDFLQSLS
# Assay: Inhibition of full-length human recombinant CETP expressed in CHO cells by BODIPY-CE fluorescence assay
# Format: cell-based
# Details: not given
row,SMILES,IC50 [µM]
1,Cc1cc(N(CCC(=O)N2CCN(c3ccccc3)CC2)Cc2ccc(F)cc2)ccc1Br,13.9
2,O=C(CCN(Cc1ccc(F)cc1)c1ccc(Cl)c(Cl)c1)NC1CC1,> 50
3,CCc1cc(N(CCC(=O)N2CCN(c3ccccc3)CC2)Cc2ccc(F)cc2)ccc1Cl,19.5
4,CC(C)(C)NC(=O)CCN(Cc1ccc(F)cc1)c1ccc(Cl)c(Cl)c1,29.6
5,O=C(CCN(Cc1ccc(F)cc1)c1ccc(Cl)c(Cl)c1)N1CCN(c2ncccn2)CC1,11.8
6,CCCCN(CC1CC1)C(=O)CCN(Cc1ccc(F)cc1)c1ccc(Cl)c(Cl)c1,> 50
7,O=C(CCN(Cc1ccc(F)cc1)c1ccc(Cl)c(Cl)c1)N1CCOCC1,14.2
8,O=C(CCN(Cc1ccc(F)cc1)c1ccc(Cl)c(C(F)(F)F)c1)N1CCN(c2ccccc2)CC1,37.8

# Results, then the compound that gave them:
row,IC50 [µM],SMILES
1,3.5,COc1ccc(N2CCN(C(=O)CCN(Cc3ccc(F)cc3)c3ccc(Cl)c(Cl)c3)CC2)cc1
2,2.8,CCOC(=O)c1ccc(N2CCN(C(=O)CCN(Cc3ccc(F)cc3)c3ccc(Cl)c(Cl)c3)CC2)cc1
3,7.3,COc1ccc(N2CCN(C(=O)CCN(Cc3ccc(F)cc3)c3cccc(-c4ccccc4)c3)CC2)cc1
4,10.7,O=C(CCN(Cc1ccc(F)cc1)c1ccc(Cl)c(Cl)c1)NC1CCCCC1
5,5.2,O=C(CCN(Cc1ccc(F)cc1)c1ccc(Cl)c(Cl)c1)N1CCN(c2ccccc2)CC1
6,11.3,O=C(CCN(Cc1ccc(F)cc1)c1cccc(-c2ccccc2)c1)N1CCN(c2ccccc2)CC1
7,2.8,COc1ccc(N2CCN(C(=O)CCN(Cc3ccc(F)cc3)c3cccc(Oc4ccccc4)c3)CC2)cc1
8,3.1,CCOC(=O)c1ccc(N2CCN(C(=O)CCN(Cc3ccc(F)cc3)c3cccc(-c4ccccc4)c3)CC2)cc1
